In ChEMBL document CHEMBL2311339, “Identification of GZD824 as an orally bioavailable inhibitor that targets phosphorylated and nonphosphorylated breakpoint cluster region-Abelson (Bcr-Abl) kinase and overcomes clinically acquired mutation-induced resistance against imatinib” (J Med Chem, 2013):
pIC50, pKd: −log10 of the molar value. Activity calls are given as the source filed them. No cut-off for these calls is given here.

Tests used:
[1] = biological target: Tyrosine-protein kinase ABL1 (Homo sapiens, UniProt P00519, T315I); test: Binding affinity to non phosphorylated ABL1 T315I mutant (unknown origin) after 1 hr
BaF3 = test: Antitumor activity against mouse BA/F3 cells expressing BCR-ABL T315I mutant allografted in SCID mouse assessed as inhibition of tumor growth at 5 to 10 mg/kg/day, po qd for 14 days; type: functional, organism-based
How it was run: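 Ba/F3 cells stably expressing Bcr-Abl (wild type or mutant) were grown in RPMI 1640 with 10% FBS and no IL-3, then suspended in saline (2.5 × 10^7 cells/mL) and given as 0.2 mL s.c. in the right flank. Groups were randomised at 100−200 mm3. Once-daily oral gavage for 14 days in DMSO/Cremophor/ethanol/saline vehicle; reference imatinib 50 or 100 mg/kg/day. Volume L × W²/2 every 2 days; n = 10; t test versus vehicle.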

[2] = Cytotoxicity against mouse BA/F3 cells expressing BCR-ABL E255K mutant assessed as growth inhibition after 72 hrs by CCK-8 assay; conditions: BaF3, 72 h
Cytochrome P450 2C19 = Cytochrome P450 2C19 (Homo sapiens, UniProt P33261); test: Inhibition of human recombinant CYP2C19 after 30 mins; type: ADME
HL-60 = test: Cytotoxicity against human HL60 cells […] assessed as growth inhibition after 72 hrs by CCK-8 assay; type: functional, cell-based; conditions: HL-60, 72 h
How it was run: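 Log-phase human leukemia cells were seeded at about 3000 cells/well and treated 24 h later for 72 h. CCK-8 was then incubated with the cells for 3 h and read as OD450 − OD650. Viability was normalized to vehicle wells and cell-free blanks, and IC50 taken as the mean of three experiments.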

[3] = Half life in rat liver microsomes at 1 uM; type: ADME, Microsome
K562 = test: Antitumor activity against human K562 cells xenografted in mouse assessed as decrease in tumor recurrence at 5 to 10 mg/kg, po qd for 20 days; type: functional, organism-based
[4] = biological target: Tyrosine-protein kinase ABL1 (Homo sapiens, UniProt P00519, E255K); test: Inhibition of human recombinant ABL1 E255K mutant expressed in insect cells after 30 mins by FRET assay; type: cell-based
[5] = biological target: Receptor-type tyrosine-protein kinase FLT3 (Homo sapiens) (UniProt P36888); test: Binding affinity to FLT3 (unknown origin) at 10 nM after 2 hrs by FRET assay
[6] = AUC (0 to t) in rat at 25 mg/kg, po; type: ADME, organism-based; set-up: dose 25 mg/kg, route oral; conditions: plasma
How it was run: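 Bismesylate salt given to rats as a single iv dose of 5 mg/kg or a single oral dose of 25 mg/kg. Plasma drug levels were followed over time to derive the PK parameters. The 12 h and 24 h plasma levels come from the oral 25 mg/kg dose.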

Sequence of Receptor-type tyrosine-protein kinase FLT3 (Homo sapiens) (P36888 whole entry): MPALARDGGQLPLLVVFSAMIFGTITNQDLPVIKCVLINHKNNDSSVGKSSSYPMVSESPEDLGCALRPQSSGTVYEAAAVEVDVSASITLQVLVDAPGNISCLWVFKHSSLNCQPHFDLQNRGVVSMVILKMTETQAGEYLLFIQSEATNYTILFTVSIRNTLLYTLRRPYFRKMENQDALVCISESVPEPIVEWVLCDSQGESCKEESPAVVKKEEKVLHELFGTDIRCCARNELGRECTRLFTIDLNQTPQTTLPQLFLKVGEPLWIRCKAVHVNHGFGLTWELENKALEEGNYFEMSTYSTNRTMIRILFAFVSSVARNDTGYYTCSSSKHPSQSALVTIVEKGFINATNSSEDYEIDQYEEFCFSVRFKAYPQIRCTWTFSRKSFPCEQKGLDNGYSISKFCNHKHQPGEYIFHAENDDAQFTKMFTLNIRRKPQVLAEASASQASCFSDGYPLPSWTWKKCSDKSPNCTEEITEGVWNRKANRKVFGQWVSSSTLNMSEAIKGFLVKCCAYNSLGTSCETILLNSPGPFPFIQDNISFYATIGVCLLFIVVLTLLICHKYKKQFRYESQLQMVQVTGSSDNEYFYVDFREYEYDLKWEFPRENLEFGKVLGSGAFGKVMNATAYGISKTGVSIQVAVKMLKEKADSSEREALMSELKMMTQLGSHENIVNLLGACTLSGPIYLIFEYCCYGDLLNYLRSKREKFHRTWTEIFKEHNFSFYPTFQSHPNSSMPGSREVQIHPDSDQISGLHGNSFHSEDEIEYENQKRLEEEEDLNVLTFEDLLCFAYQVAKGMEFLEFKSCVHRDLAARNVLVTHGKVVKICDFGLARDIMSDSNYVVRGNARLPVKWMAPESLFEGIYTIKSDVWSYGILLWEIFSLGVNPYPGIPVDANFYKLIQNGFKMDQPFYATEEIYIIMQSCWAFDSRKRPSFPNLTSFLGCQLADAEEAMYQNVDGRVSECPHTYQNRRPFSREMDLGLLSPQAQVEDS
Sequence of Cytochrome P450 2C19 (P33261 whole entry): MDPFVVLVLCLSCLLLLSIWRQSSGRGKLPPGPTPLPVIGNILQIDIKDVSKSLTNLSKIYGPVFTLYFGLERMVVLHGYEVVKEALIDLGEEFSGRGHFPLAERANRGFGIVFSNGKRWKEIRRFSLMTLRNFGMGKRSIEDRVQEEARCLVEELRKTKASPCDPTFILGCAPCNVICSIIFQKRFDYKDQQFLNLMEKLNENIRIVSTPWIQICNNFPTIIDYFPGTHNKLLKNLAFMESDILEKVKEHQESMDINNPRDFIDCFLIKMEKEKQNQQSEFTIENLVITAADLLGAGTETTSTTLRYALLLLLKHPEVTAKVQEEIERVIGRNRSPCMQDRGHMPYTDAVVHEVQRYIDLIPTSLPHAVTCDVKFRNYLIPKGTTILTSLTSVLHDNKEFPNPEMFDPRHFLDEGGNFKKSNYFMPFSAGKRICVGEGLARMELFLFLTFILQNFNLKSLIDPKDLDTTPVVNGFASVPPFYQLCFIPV

SMILES: Cc1ccc(C(=O)Nc2ccc(CN3CCN(C)CC3)c(C(F)(F)F)c2)cc1C#Cc1cnc2[nH]ncc2c1 [OLVEREMBATINIB]
- pKd [1]: 9.15
- TGI (BaF3): inactive
- pIC50 [2]: 8.46
- pIC50 (Cytochrome P450 2C19): 6.00
- pIC50 (HL-60): 6.46
- half-life at 1 µM [3]: 56 min
- Activity (K562): Active
- pIC50 [4]: 9.57
- Activity [5]: inactive
- AUC(0-t) [6]: 6700 ng·h/mL
